We go through 50 compounds from ChEMBL document CHEMBL1149169 (J Med Chem, 2004).

SMILES strings stand for the structures.

Assay [1] deals with T1, Adenosine receptor A1 (Homo sapiens, UniProt P30542).
T1 sequence (P30542 whole entry): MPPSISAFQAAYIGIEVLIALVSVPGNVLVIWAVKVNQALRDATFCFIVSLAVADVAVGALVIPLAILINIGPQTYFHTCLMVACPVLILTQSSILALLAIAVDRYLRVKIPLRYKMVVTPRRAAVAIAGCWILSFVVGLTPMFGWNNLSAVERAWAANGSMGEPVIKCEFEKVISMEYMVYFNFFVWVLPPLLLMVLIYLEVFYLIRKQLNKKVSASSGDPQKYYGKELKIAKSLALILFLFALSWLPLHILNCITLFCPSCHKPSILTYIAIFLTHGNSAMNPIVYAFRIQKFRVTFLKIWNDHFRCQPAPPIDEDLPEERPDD
The experiment in a line: Binding affinity against adenosine A1 receptor in human cortical membranes using [3H]CHA as radioligand. The format is cell membranes.

Assay [2] concerns the target T2, Adenosine receptor A1 (Bos taurus, UniProt P28190).
T2 sequence (P28190 whole entry): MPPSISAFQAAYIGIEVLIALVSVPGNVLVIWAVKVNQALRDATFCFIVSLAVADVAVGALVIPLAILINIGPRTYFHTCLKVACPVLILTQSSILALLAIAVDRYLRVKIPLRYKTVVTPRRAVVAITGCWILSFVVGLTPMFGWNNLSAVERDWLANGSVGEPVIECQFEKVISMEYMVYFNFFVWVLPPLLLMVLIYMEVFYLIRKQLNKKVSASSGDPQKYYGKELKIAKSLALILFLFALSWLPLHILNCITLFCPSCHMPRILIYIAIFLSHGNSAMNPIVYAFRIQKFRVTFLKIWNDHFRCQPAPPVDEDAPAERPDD
The experiment in a line: Binding affinity against adenosine A1 receptor in bovine cortical membranes using [3H]CHA as radioligand. The class given is cell membranes. In outline: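 Bovine cortical membranes; [3H]-CHA at 39 Ci/mmol. Compounds dissolved in DMSO, with solvent blanks run. At least six concentrations spanning 3 orders of magnitude.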

Assay [3] deals with Adenosine receptor A2a (Homo sapiens, UniProt P29274). The experiment in a line: Binding affinity against adenosine A2 receptor in human striatal membranes using [3H]CGS-21680 as radioligand. The format is cell membranes, Striatum, Membrane.
Assay [4] concerns the target Adenosine receptor A2a (Bos taurus). The experiment in a line: Binding affinity against adenosine A2 receptor in bovine striatal membranes using [3H]-CGS-21,680 as radioligand.
Assay [5] has as its target T2, Adenosine receptor A1. The experiment in a line: Displacement of [3H]DPCPX from adenosine A1 receptor in bovine brain cortical membranes. The class given is cell membranes. In outline:
(§1)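 Cortical membranes (0.05–0.1 mg protein) incubated in triplicate at 25 °C for 120 min with about 0.5 nM [3H]-DPCPX (89 Ci/mmol). Buffer: 50 mM Tris/HCl pH 7.7, 1 mM EDTA, 2 mM MgCl2. Nonspecific binding with 10 μM (R)-PIA; GF/C filtration.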
(Loss of bound radioactivity is the signal in a displacement assay; it reports binding, not function.)

Assay [6] has as its target T1, Adenosine receptor A1. The experiment in a line: Displacement of [3H]DPCPX from adenosine A1 receptor in human brain cortical membranes. The format is cell membranes. In outline: as §1
A short description of assay [7]: Ratio of binding affinity against bovine adenosine A1 to that of A2 receptor.

Sequence of Adenosine receptor A2a (P29274 whole entry): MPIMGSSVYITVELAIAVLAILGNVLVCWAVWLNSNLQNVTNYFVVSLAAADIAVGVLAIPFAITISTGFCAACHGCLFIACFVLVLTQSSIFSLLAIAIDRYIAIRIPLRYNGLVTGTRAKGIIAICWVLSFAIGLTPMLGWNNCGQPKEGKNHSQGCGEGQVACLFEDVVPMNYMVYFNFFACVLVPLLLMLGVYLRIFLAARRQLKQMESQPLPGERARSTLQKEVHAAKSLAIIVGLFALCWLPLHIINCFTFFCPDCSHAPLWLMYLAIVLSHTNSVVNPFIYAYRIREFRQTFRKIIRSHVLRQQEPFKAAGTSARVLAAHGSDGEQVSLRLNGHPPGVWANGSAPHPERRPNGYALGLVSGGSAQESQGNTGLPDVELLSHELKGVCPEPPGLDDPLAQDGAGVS

Usually Ki stands for a measure of affinity in units of concentration, obtained from inhibition or displacement. In assay [1], `Cc1ccc2ccc(-c3ccccc3)nc2n1` displayed a Ki greater than 10000 nM.

Take `Cc1cc(O)c2ccc(=O)[nH]c2n1`: the Ki in assay [2] was greater than 10000 nM; in assay [3], greater than 10000 nM; in assay [1], greater than 10000 nM; in assay [4] it was greater than 10 µM.

Take `Cc1ccc2c(NC3CCCCC3)cc(-c3ccccc3)nc2n1`: the Ki in assay [5] turned out to be 39 nM; in assay [6] it was 448 nM; in assay [1], 560 nM.

With `CCOc1cc(-c2ccccc2)nc2nc(Br)ccc12`, the figures for the inhibition constant (Ki) in assay [2] and in assay [1] were 50 nM and 1000 nM, respectively.

For the compound `CCOc1ccc2c(=O)cc(-c3ccccc3)n(CC)c2n1`, the Ki in assay [2] was 48 nM; in assay [3], 1400 nM; in assay [1], 930 nM; in assay [4], greater than 10 µM. Also, in assay [7], the Ratio turned out to be 208.

As to `Cc1cc(O)c2ccc(N)nc2n1`, the Ki was greater than 10000 nM in assay [5]; greater than 10000 nM in assay [2]; greater than 10000 nM in assay [6]; 7500 nM in assay [3]; greater than 10000 nM in assay [1].

With `Cc1ccc2c(O)cc(-c3ccc(N)cc3)nc2n1`, the Ki in assay [2] was found to be 6.8 nM; in assay [3] it was 110 nM; in assay [1], 910 nM; in assay [4], 0.5 µM. Also, the Ratio in assay [7] was determined as 73.

With `O=c1ccc2c(O)cc(-c3ccccc3)nc2[nH]1`, the Ki in assay [6] and in assay [1] was greater than 10000 nM each time.

`COc1cc(-c2ccccc2)nc2nc(C)ccc12` returned an inhibition constant Ki in assay [1] greater than 10000 nM.

As for `Cc1ccc2c(N=[N+]=[N-])cc(-c3ccccc3)nc2n1`, the Ki in assay [1] was greater than 10000 nM.

In assay [2], `CCCn1c(=O)c2[nH]c(C3CCCC3)nc2n(CCC)c1=O` [1,3-DIPROPYL-8-CYCLOPENTYLXANTHINE [DPCPX]] registered a Ki of 0.25 nM.

`Oc1cc(-c2ccccc2)nc2ncccc12` returned a Ki in assay [1] of 1300 nM.

As to `CCOc1ccc2c(O)cc(-c3ccccc3)nc2n1`, the Ki was 1500 nM in assay [3] and 2600 nM in assay [1]. In addition, in assay [7], the Ratio was greater than 1920.

In turn, `CCn1c(-c2ccccc2)cc(=O)c2ccc(C)nc21` gave an inhibition constant Ki in assay [1] greater than 10000 nM.

For `Cc1ccc2c(O)cc(-c3ccc(F)cc3)nc2n1`, the affinity in assay [1] corresponds to a Ki of 3900 nM.

Compound `COc1cc(-c2ccccc2)nc2c1ccc(=O)n2C` returned a Ki in assay [1] greater than 10000 nM.

In the case of `CN(C)c1ccc2c(O)cc(-c3ccccc3)nc2n1`, the Ki is 6.02 nM in assay [5], 0.56 nM in assay [2], 1370 nM in assay [6] and 980 nM in assay [1].

In turn, `Oc1cc(-c2ccccc2)nc2nc(Oc3ccccc3)ccc12` came in with a Ki in assay [1] greater than 10000 nM.

`Cc1ccc2c(N)ccnc2n1`: the Ki was greater than 10000 nM in assay [2], greater than 10000 nM in assay [3], greater than 10000 nM in assay [1] and greater than 10 µM in assay [4].

With `Nc1nc2c(cnn2CCc2ccccc2)c2nc(-c3ccco3)nn12` [SCH-58261], in assay [2], the Ki came out at 357 nM.

With `Nc1ccc2c(O)cc(-c3ccccc3)nc2n1`, the Ki in assay [1] worked out at 3400 nM.

As to `Cc1ccc2c(N)cc(-c3ccccc3)nc2n1`, the inhibitory constant (Ki) in assay [1] was determined as 2000 nM.

In assay [1], `Cc1ccc2c(Cl)cc(-c3ccccc3)nc2n1` displayed a Ki greater than 10000 nM. The Ratio in assay [7] is greater than 10.

As for `CCCc1cc(O)c2ccc(C)nc2n1`, the inhibition constant (Ki) in assay [5] was found to be 61.5 nM; in assay [2], 48 nM; in assay [6], 1450 nM; in assay [1] it was 1500 nM.

Turning to `CC(=O)Nc1ccc(-c2cc(O)c3ccc(C)nc3n2)cc1`, the Ki in assay [5] amounted to 1.67 nM; in assay [2], 1 nM; in assay [6], 1460 nM; in assay [1], 2000 nM.

As for `Cc1ccc2c(O)cc(-c3cccc(N)c3)nc2n1`, the affinity in assay [1] corresponds to a Ki of 4000 nM.

As to `CCOc1ccc2c(OCC)cc(-c3ccccc3)nc2n1`, the Ki in assay [2] is 290 nM; in assay [3], greater than 10000 nM; in assay [1] it was greater than 10000 nM; in assay [4], greater than 10 µM. For the same compound, the Ratio in assay [7] is greater than 34.

Turning to `COc1ccc2c(O)cc(-c3ccccc3)nc2n1`, the Ki in assay [1] came to 2000 nM.

As for `Oc1cc(-c2ccccc2)nc2nc(NC3CCCCC3)ccc12`, the Ki was found to be 70 nM in assay [2] and 2200 nM in assay [1].

The compound `Cc1ccc2c(NN)cc(-c3ccccc3)nc2n1` had a Ki in assay [1] greater than 10000 nM.

Regarding `CSc1cc(-c2ccccc2)nc2nc(C)ccc12`, the Ki in assay [2] was 380 nM; in assay [3] it was 210 nM; in assay [1] it was greater than 10000 nM; in assay [4] it was greater than 10 µM. The Ratio in assay [7] was greater than 26.

Turning to `Cn1c(=O)ccc2c(O)cc(-c3ccccc3)nc21`, the Ki in assay [1] is greater than 10000 nM.

On to `Cc1ccc2c(N(C)C)cc(-c3ccccc3)nc2n1`, for which the inhibition constant Ki in assay [1] is greater than 10000 nM.

As to `CCCc1cc(O)c2ccc(N)nc2n1`, the results for the Ki in assay [2] and in assay [1] were 210 nM and 4100 nM, respectively.

`Cc1ccc2c(O)cc(-c3ccccc3)nc2n1`: the Ki amounted to 550 nM in assay [3] and 430 nM in assay [1]. For the same compound, the Ratio in assay [7] came out at 87.

`Cc1ccc2c(O)cc(-c3cccc([N+](=O)[O-])c3)nc2n1`: the Ki in assay [2] was found to be 15 nM; in assay [1] it was 2200 nM.

For `Cc1ccc2c(O)ccnc2n1`, the Ki was 7000 nM in assay [2], 1800 nM in assay [3], greater than 10000 nM in assay [1] and greater than 10 µM in assay [4]. Besides, the Ratio in assay [7] was greater than 1.4.

In assay [1], `Cc1ccc2c(O)cc(-c3ccc([N+](=O)[O-])cc3)nc2n1` displayed a Ki of 3100 nM.

Consider `CCOC(=O)CCN1CCN(c2ccc3c(O)cc(-c4ccccc4)nc3n2)CC1`, for which the Ki in assay [2] and in assay [1] was greater than 10000 nM each time.

Take `Oc1cc(-c2ccccc2)nc2nc(Cl)ccc12`: the values for the Ki in assay [5], in assay [6] and in assay [1] were 1.62 nM, 670 nM and 300 nM, respectively.

With `Oc1cc(-c2ccccc2)nc2nc(N3CCCCC3)ccc12`, the Ki is 7.2 nM in assay [2], greater than 10000 nM in assay [3], 7500 nM in assay [1] and greater than 10 µM in assay [4]. Also, in assay [7], the Ratio was greater than 1390.

For the compound `Oc1cc(-c2ccccc2)nc2nc(N3CCOCC3)ccc12`, the Ki in assay [2] is 160 nM; in assay [3], greater than 10000 nM; in assay [1], greater than 10000 nM; in assay [4] it was greater than 10 µM. For the same compound, the Ratio in assay [7] was greater than 63.

Turning to `Oc1cc(-c2ccccc2)nc2nc(Br)ccc12`, the Ki in assay [5] was 1.6 nM; in assay [6], 336 nM; in assay [1] it was 360 nM.

Regarding `Oc1cc(-c2ccccc2)nc2nc(F)ccc12`, the Ki was 2700 nM in assay [3] and 1400 nM in assay [1]. In addition, the Ratio in assay [7] is 41.

The compound `Cc1ccc2c(N3CCNCC3)cc(-c3ccccc3)nc2n1` had a Ki in assay [1] greater than 10000 nM.

`Cc1ccc2c(S)cc(-c3ccccc3)nc2n1` gave a Ki in assay [1] of 2000 nM.

In the case of `Oc1cc(-c2ccccc2)nc2nc(N3CCNCC3)ccc12`, the Ki in assay [2] was greater than 10000 nM; in assay [3] it was greater than 10000 nM; in assay [1], greater than 10000 nM; in assay [4], greater than 10 µM.

The compound `Cc1ccc2c(Oc3ccccc3)cc(-c3ccccc3)nc2n1` registered a Ki in assay [1] of 8800 nM.

`Cc1ccc2c(O)cc(-c3ccccc3F)nc2n1`: the inhibitory constant (Ki) in assay [3] was determined as 40 nM; in assay [1], 490 nM. The Ratio in assay [7] was 43.

In the case of `CCOc1cc(-c2ccccc2)nc2c1ccc(=O)n2CC`, the Ki in assay [2] was 4700 nM; in assay [1], greater than 10000 nM.
